Results as given in ChEMBL document CHEMBL1124240, “Substrate analogue inhibitors of the IgA1 proteinases from Neisseria gonorrhoeae” (J Med Chem, 1988).
“And” between values parts separate entries of the source, which are not always exact repeats. Identical values can stand only once. Bridge positions count the residues as written; N and C are the ends. Peptide text beside a SMILES is read from it. I, II: the chains in the order shown.

Target: T1, IgA-specific serine endopeptidase autotransporter (Neisseria gonorrhoeae, UniProt P09790)
Experiment: Tested for inhibitory activity against IgA1 proteinase in 40% TFE
Summary of the method: (§1)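 Buffer contained 40% trifluoroethanol to dissolve the peptide. Type 1 and type 2 N. gonorrhoeae IgA1 proteinases (partially purified) were preincubated with inhibitor for 30 min at 37 °C, then cleaved 125I-labelled monomeric human IgA1. Samples were taken every 10 min over 30 min, boiled and run on SDS-PAGE. Fd/Fc/α-chain segment counts gave percent cleavage, and the rate was taken from the slope.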

T1 sequence (P09790 whole entry): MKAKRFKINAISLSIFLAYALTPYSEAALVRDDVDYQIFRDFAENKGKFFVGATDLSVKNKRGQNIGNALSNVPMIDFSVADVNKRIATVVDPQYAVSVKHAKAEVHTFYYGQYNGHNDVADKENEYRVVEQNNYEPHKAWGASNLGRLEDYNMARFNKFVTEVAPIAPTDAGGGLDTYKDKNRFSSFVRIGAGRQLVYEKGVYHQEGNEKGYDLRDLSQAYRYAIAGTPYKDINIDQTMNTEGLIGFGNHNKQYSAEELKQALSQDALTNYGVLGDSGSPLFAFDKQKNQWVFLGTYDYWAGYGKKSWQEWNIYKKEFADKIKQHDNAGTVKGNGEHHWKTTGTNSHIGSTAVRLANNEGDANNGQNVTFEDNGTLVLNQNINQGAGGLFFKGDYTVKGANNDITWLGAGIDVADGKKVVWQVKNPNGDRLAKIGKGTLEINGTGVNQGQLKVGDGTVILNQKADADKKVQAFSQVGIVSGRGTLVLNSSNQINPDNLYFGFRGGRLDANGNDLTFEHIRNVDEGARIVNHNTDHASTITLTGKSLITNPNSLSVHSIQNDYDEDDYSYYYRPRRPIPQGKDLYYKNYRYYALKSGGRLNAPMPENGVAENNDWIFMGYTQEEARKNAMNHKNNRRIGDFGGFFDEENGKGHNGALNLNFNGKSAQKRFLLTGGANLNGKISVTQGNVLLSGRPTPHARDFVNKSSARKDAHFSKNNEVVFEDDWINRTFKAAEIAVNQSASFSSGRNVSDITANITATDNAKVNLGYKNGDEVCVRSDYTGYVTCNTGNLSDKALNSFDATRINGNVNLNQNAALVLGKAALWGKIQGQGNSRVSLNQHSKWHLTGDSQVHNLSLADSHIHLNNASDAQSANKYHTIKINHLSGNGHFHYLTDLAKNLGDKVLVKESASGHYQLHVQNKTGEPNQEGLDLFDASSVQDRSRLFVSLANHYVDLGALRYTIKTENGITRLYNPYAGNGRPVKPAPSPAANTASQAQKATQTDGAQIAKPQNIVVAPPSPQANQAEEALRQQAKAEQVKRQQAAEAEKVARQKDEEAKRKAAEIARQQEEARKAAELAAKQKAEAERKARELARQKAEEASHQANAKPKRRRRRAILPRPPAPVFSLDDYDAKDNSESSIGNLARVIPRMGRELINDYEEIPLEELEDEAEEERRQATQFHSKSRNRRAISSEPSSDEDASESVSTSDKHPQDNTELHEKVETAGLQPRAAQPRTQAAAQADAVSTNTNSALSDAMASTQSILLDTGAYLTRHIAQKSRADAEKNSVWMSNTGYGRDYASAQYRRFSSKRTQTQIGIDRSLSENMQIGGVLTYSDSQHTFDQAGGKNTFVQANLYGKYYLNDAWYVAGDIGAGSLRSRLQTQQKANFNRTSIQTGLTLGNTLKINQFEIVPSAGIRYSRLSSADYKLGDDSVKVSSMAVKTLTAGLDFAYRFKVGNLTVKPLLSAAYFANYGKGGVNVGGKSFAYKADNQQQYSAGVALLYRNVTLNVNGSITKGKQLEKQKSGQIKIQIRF

Compound | IC50 [µM]
CC(=O)N[C@H](C(=O)N1CCC[C@H]1C(=O)N1CCC[C@H]1C(=O)N[C@@H](CSSC[C@H](NC(=O)[C@@H]1CCCN1C(=O)[C@@H]1CCCN1C(=O)[C@@H](NC(C)=O)[C@@H](C)O)C(=O)N1CCC[C@H]1C(=O)N[C@@H](CO)C(=O)N1CCC[C@H]1C(=O)N[C@@H](CO)C(N)=O)C(=O)N1CCC[C@H]1C(=O)N[C@@H](CO)C(=O)N1CCC[C@H]1C(=O)N[C@@H](CO)C(N)=O)[C@@H](C)O (I: Ac-TPPCPSPS-NH2 / II: Ac-TPPCPSPS-NH2; disulfide I:4-II:4) | 200

Target: T1, IgA-specific serine endopeptidase autotransporter
Experiment: Tested for inhibitory activity against IgA1 proteinase
Summary of the method: (§2)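 Type 1 and type 2 IgA1 proteinases from N. gonorrhoeae, partially purified from cell-free defined-medium cultures and stored at -70 °C. Peptides were in 0.05 M Tris-HCl, pH 7.5, and preincubated with enzyme for 30 min at 37 °C. Substrate was monoclonal monomeric human serum IgA1, 125I-labelled. Samples were taken at 10-min intervals over 30 min and run on SDS-PAGE with autoradiography. Fd, Fc and uncleaved α-chain bands were counted, and the rate came from the slope of percent cleavage versus time.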

Compound | IC50
CC(=O)N[C@H](C(=O)N1CCC[C@H]1C(=O)N1CCC[C@H]1C(=O)N[C@H](C(=O)N1CCC[C@H]1C(=O)N[C@@H](CO)C(=O)N1CCC[C@H]1C(=O)N[C@@H](CSSC[C@H](NC(=O)[C@@H]1CCCN1C(=O)[C@H](CO)NC(=O)[C@@H]1CCCN1C(=O)[C@@H](NC(=O)[C@@H]1CCCN1C(=O)[C@@H]1CCCN1C(=O)[C@@H](NC(C)=O)[C@@H](C)O)[C@@H](C)O)C(N)=O)C(N)=O)[C@@H](C)O)[C@@H](C)O | 3300 µM
CC(=O)N[C@H](C(=O)N1CCC[C@H]1C(=O)N1CCC[C@H]1C(=O)N[C@H](C(=O)N1CCC[C@H]1C(=O)N[C@@H](CSSC[C@H](NC(=O)[C@@H]1CCCN1C(=O)[C@@H](NC(=O)[C@@H]1CCCN1C(=O)[C@@H]1CCCN1C(=O)[C@@H](NC(C)=O)[C@@H](C)O)[C@@H](C)O)C(=O)N1CCC[C@H]1C(=O)N[C@@H](CO)C(N)=O)C(=O)N1CCC[C@H]1C(=O)N[C@@H](CO)C(N)=O)[C@@H](C)O)[C@@H](C)O | 5150 µM
CC(=O)N[C@@H](CSSC[C@H](NC(C)=O)C(=O)N1CCC[C@H]1C(=O)N1CCC[C@H]1C(=O)N[C@H](C(=O)N1CCC[C@H]1C(=O)N[C@@H](CO)C(=O)N1CCC[C@H]1C(=O)N[C@@H](CO)C(N)=O)[C@@H](C)O)C(=O)N1CCC[C@H]1C(=O)N1CCC[C@H]1C(=O)N[C@H](C(=O)N1CCC[C@H]1C(=O)N[C@@H](CO)C(=O)N1CCC[C@H]1C(=O)N[C@@H](CO)C(N)=O)[C@@H](C)O (I: Ac-CPPTPSPS-NH2 / II: Ac-CPPTPSPS-NH2; disulfide I:1-II:1) | 1810 µM and 3450 µM
Ac-CPPTPSPS-NH2 | 310 µM and 120 µM
Ac-TPPTPCPS-NH2 | 200 µM and 50 µM
Ac-TPPTPSPC-NH2 | 1030 µM and 490 µM
Ac-TPPTPSPS-NH2 | 9350 µM and 6680 µM
Ac-TPPTPSPS-OH | 1570 µM and 510 µM
H-TPPTPSPS-NH2 | 400 µM and 180 µM
H-TPPTPSPS-OH | 260 µM and 500 µM
H-TPPTPSPSTPPTPSPS-OH | 310 µM

Target: T1, IgA-specific serine endopeptidase autotransporter
Experiment: Tested for inhibitory activity against IgA1 proteinase assayed in 40% TFE
Summary of the method: as §1

Compound | IC50 [µM]
CC(=O)N[C@H](C(=O)N1CCC[C@H]1C(=O)N1CCC[C@H]1C(=O)N[C@@H](CSSC[C@H](NC(=O)[C@@H]1CCCN1C(=O)[C@@H]1CCCN1C(=O)[C@@H](NC(C)=O)[C@@H](C)O)C(=O)N1CCC[C@H]1C(=O)N[C@@H](CO)C(=O)N1CCC[C@H]1C(=O)N[C@@H](CO)C(N)=O)C(=O)N1CCC[C@H]1C(=O)N[C@@H](CO)C(=O)N1CCC[C@H]1C(=O)N[C@@H](CO)C(N)=O)[C@@H](C)O (I: Ac-TPPCPSPS-NH2 / II: Ac-TPPCPSPS-NH2; disulfide I:4-II:4) | 170

Target: IgA-specific serine endopeptidase autotransporter (Neisseria gonorrhoeae) (UniProt P09790)
Experiment: Percent inhibition was tested against IgA1 proteinase at 0.30 mM
Summary of the method: as §2

Chain of IgA-specific serine endopeptidase autotransporter (Neisseria gonorrhoeae) (P09790 whole entry): as above

Compound | inhibition [%]
C[C@H](O)[C@H](NC(=O)[C@@H]1CCCN1C(=O)[C@@H]1CCCN1C(=O)[C@@H](N)[C@@H](C)O)C(=O)N1CCC[C@H]1C(=O)N[C@@H](CO)C(=O)N1CCC[C@H]1C(=O)N[C@@H](CO)C(=O)N[C@H](C(=O)N1CCC[C@H]1C(=O)N1CCC[C@H]1C(=O)N[C@H](C(=O)N1CCC[C@H]1C(=O)N[C@@H](CO)N1CCC[C@H]1C(=O)N[C@@H](CO)C(=O)O)[C@@H](C)O)[C@H](C)O | 19

Target: IgA-specific serine endopeptidase autotransporter (Neisseria gonorrhoeae) (UniProt P09790)
Experiment: Tested for inhibitory activity against IgA1 proteinase at >2 mM
Summary of the method: as §2

Compound | inhibition [%]
CC(=O)N[C@H](C(=O)N1CCC[C@H]1C(=O)N1CCC[C@H]1C(=O)N[C@H](C(=O)N1CCC[C@H]1C(=O)N[C@@H](CSSC[C@H](NC(=O)[C@@H]1CCCN1C(=O)[C@@H](NC(=O)[C@@H]1CCCN1C(=O)[C@@H]1CCCN1C(=O)[C@@H](NC(C)=O)[C@@H](C)O)[C@@H](C)O)C(=O)N1CCC[C@H]1C(=O)N[C@@H](CO)C(N)=O)C(=O)N1CCC[C@H]1C(=O)N[C@@H](CO)C(N)=O)[C@H](C)O)[C@@H](C)O | 0
